Assay results reported in ChEMBL document CHEMBL1671620, “Mutations in the fks1 gene in Candida albicans, C. tropicalis, and C. krusei correlate with elevated caspofungin MICs uncovered in AM3 medium using the method of the European Committee on Antibiotic Susceptibility Testing” (2008).
≈ marks a conversion by molar mass, not a printed value.

Assays:
Candida albicans [1] = test: Antifungal activity against Candida albicans isolate 15 expressing wild type 1,3-beta-glucan synthase grown on RPMI media after 24 hrs by EUCAST microdilution method; conditions: isolate 15, 24 h
Candida albicans [2] = test: Antifungal activity against Candida albicans isolate 2 expressing wild type 1,3-beta-glucan synthase grown on AM3 media after 48 hrs by EUCAST microdilution method; format: functional; conditions: isolate 2, 24 h, in the assay text read “24 hrs” for “48 hrs”
Procedure, shortened: (§1)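 EUCAST (AFST-EUCAST) broth microdilution with caspofungin at 0.015 to 8 μg/ml final, in AM3 with glucose added to 2% final. Final inoculum was 10⁵ yeast cells/ml, with microplates prepared in batches and stored at −20°C. Plates were incubated at 35°C in humid ambient air and read spectrophotometrically after shaking at 24 h and 48 h. MIC was ≥50% growth reduction versus drug-free well; 90% end point also read at both times.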

Candida albicans [3] = test: Antifungal activity against Candida albicans isolate 3 expressing wild type 1,3-beta-glucan synthase grown on RPMI media after 24 hrs by EUCAST microdilution method; conditions: isolate 3, 24 h
Candida albicans [4] = test: Antifungal activity against Candida albicans isolate 20 harboring 1,3-beta-glucan synthase HS1 point mutant grown on AM3 media after 24 hrs by EUCAST microdilution method; conditions: isolate 20, 24 h
Candida albicans [5] = test: Antifungal activity against Candida albicans isolate 14 expressing wild type 1,3-beta-glucan synthase grown on AM3 media after 48 hrs by EUCAST microdilution method; format: functional; conditions: isolate 14, 24 h, in the assay text read “after 24 hrs” for “after 48 hrs”
Procedure, shortened: as §1

Pichia kudriavzevii = test: Antifungal activity against Candida krusei ATCC 6258 expressing wild type 1,3-beta-glucan synthase grown on AM3 media after 48 hrs by EUCAST microdilution method; format: functional; conditions: ATCC 6258, 24 h, in the assay text read “after 24 hrs” for “after 48 hrs”
Procedure, shortened: as §1

Candida albicans [6] = test: Antifungal activity against Candida albicans isolate 1 expressing wild type 1,3-beta-glucan synthase grown on AM3 media after 48 hrs by EUCAST microdilution method; format: functional; conditions: isolate 1, 24 h, in the assay text read “24 hrs” for “48 hrs”
Procedure, shortened: as §1

Candida albicans [7] = test: Antifungal activity against Candida albicans isolate 17 expressing wild type 1,3-beta-glucan synthase grown on RPMI media after 24 hrs by EUCAST microdilution method; conditions: isolate 17, 24 h
Candida albicans [8] = test: Antifungal activity against Candida albicans isolate 23 harboring 1,3-beta-glucan synthase HS2 point mutant grown on AM3 media after 24 hrs by EUCAST microdilution method; conditions: isolate 23, 24 h
Candida albicans [9] = test: Antifungal activity against Candida albicans isolate 20 harboring 1,3-beta-glucan synthase HS1 point mutant grown on RPMI media after 24 hrs by EUCAST microdilution method; conditions: isolate 20, 24 h

CC[C@H](C)C[C@H](C)CCCCCCCCC(=O)N[C@H]1C[C@@H](O)[C@@H](NCCN)NC(=O)[C@@H]2[C@@H](O)CCN2C(=O)[C@H]([C@H](O)CCN)NC(=O)[C@H]([C@H](O)[C@@H](O)c2ccc(O)cc2)NC(=O)[C@@H]2C[C@@H](O)CN2C(=O)[C@H]([C@@H](C)O)NC1=O [CASPOFUNGIN]
MIC (Candida albicans [1]): 0.25 µg/mL (≈ 0.229 µM)
MIC (Candida albicans [2]): 0.03 µg/mL (≈ 0.0274 µM)
MIC (Candida albicans [3]): 0.25 µg/mL (≈ 0.229 µM)
MIC (Candida albicans [4]): 2 µg/mL (≈ 1.83 µM)
MIC (Candida albicans [5]): 0.03 µg/mL (≈ 0.0274 µM)
MIC (Pichia kudriavzevii): 0.06 µg/mL (≈ 0.0549 µM)
MIC (Candida albicans [6]): 0.03 µg/mL (≈ 0.0274 µM)
MIC (Candida albicans [7]): 0.5 µg/mL (≈ 0.457 µM)
MIC (Candida albicans [8]): 0.5 µg/mL (≈ 0.457 µM)
MIC (Candida albicans [9]): 2 µg/mL (≈ 1.83 µM)
